Results from ChEMBL document CHEMBL1142487, “Design, synthesis, and structure-activity relationship of novel opioid kappa-agonists” (Bioorg Med Chem, 2008).
The source made the active and inactive calls. The rule behind the calls is not given here.

Tests used:
Mus musculus [1] = assay: Antinociceptive activity in po dosed mouse assessed as inhibition of acetic acid-induced writhing administered 15 mins before acetic acid challenge; type: functional
Method in brief: (§1)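 Male mice (5 weeks old) received test compound sc into the rostral back or po, 15 min before ip 0.6% aqueous acetic acid (0.1 mL/10 g). Writhes were counted over 10 min, starting 10 min after the acid. […] The po/sc ED50 ratio was calculated.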

Mus musculus [2] = assay: Ratio of ED50 for acetic acid-induced writhing in po dosed mouse to ED50 for acetic acid-induced writhing in sc dosed mouse; type: functional; method in brief: as §1
[3] = target: Mu-type opioid receptor (Mus musculus) (UniProt P42866); assay: Equilibrium constant, ratio of IC50 for mu opioid receptor in ddy mouse vas deferens in presence of 30 nM naloxone to IC50 for mu opioid receptor in ddy mouse vas deferens
Method in brief: (§2)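 Electrically stimulated ddY mouse vas deferens was held in Krebs-Henseleit at 37 °C under 95% O2/5% CO2. Tissue was preincubated 20 min with antagonist before the test agonist: naloxone 30 nM (μ), NTI 10 nM (δ), or nor-BNI 10 nM (κ). IC50s were compared with and without antagonist. Ke = [antagonist]/(IC50 ratio − 1).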

[4] = target: Kappa-type opioid receptor (Mus musculus) (UniProt P33534); assay: Equilibrium constant, ratio of IC50 for kappa opioid receptor in ddy mouse vas deferens in presence of 10 nM nor-BNI to IC50 for kappa opioid receptor in ddy mouse vas deferens; method in brief: as §2
[5] = target: Kappa-type opioid receptor (Mus musculus, UniProt P33534); assay: Agonist activity at kappa opioid receptor in ddy mouse vas deferens assessed as inhibition of electric stimulation-induced contraction; type: functional, tissue-based
Mus musculus [6] = assay: Antinociceptive activity in sc dosed mouse assessed as inhibition of acetic acid-induced writhing administered 15 mins before acetic acid challenge; type: functional; method in brief: as §1
[7] = target: Delta-type opioid receptor (Mus musculus) (UniProt P32300); assay: Equilibrium constant, ratio of IC50 for delta opioid receptor in ddy mouse vas deferens in presence of 10 nM Naltrindole to IC50 for delta opioid receptor in ddy mouse vas deferens; method in brief: as §2
Mus musculus [8] = assay: Inhibition of acetic acid-induced writhing in sc dosed mouse up to 180 mins administered 15 mins before acetic acid challenge; type: functional, organism-based

Row | Structure (SMILES) | ED50 (Mus musculus [1]) | Ratio ED50 (Mus musculus [2]) | Ke [3] | Ke [4] | IC50 [5] | ED50 (Mus musculus [6]) | Ke [7] | Activity (Mus musculus [8])
1 | CCC/C=C/C(=O)N(C)[C@@H]1CC[C@@]2(O)[C@H]3Cc4ccc(O)c5c4[C@@]2(CCN3CC2CC2)[C@H]1O5 | 0.21 mg/kg | 8.8 | 1800 nM | 0.072 nM | 647 pM | – | – | –
2 | CC(=O)Nc1ccc2c3c1O[C@H]1[C@H](N(C)C(=O)/C=C/c4ccoc4)CC[C@@]4(O)[C@@H](C2)N(CC2CC2)CC[C@]314 | – | – | – | – | – | > 10 mg/kg | – | –
3 | CN(C(=O)/C=C/c1ccoc1)[C@@H]1CC[C@@]2(O)[C@H]3Cc4ccc(N)c5c4[C@@]2(CCN3CC2CC2)[C@H]1O5 | – | – | – | – | – | 0.2 mg/kg | – | –
4 | CN1CC[C@]23c4c5ccc(O)c4O[C@H]2[C@H](N(C)C(=O)/C=C/c2ccoc2)CC[C@@]3(O)[C@H]1C5 | – | – | 8.1 nM | 6.3 nM | 55000 pM | 1.03 mg/kg | 33 nM | –
5 | CN(C(=O)/C=C/c1ccoc1)[C@H]1CC[C@@]2(O)[C@H]3Cc4ccc(O)c5c4[C@@]2(CCN3CC2CC2)[C@H]1O5 | 0.13 mg/kg | – | – | – | – | – | – | –
6 | CN(C(=O)Cc1ccc(Cl)c(Cl)c1)[C@@H]1CC[C@@]2(O)[C@H]3Cc4ccc(O)c5c4[C@@]2(CCN3CC2CC2)[C@H]1O5 | 18 mg/kg | 39.1 | 17000 nM | 1.37 nM | 17000 pM | – | 1110 nM | –
7 | CN(C(=O)/C=C/c1ccc(C(F)(F)F)cc1)[C@@H]1CC[C@@]2(O)[C@H]3Cc4ccc(O)c5c4[C@@]2(CCN3CC2CC2)[C@H]1O5 | 0.026 mg/kg | 1.1 | 524 nM | 0.2 nM | 70 pM | – | 78 nM | Active
8 | CN(C(=O)/C=C/c1ccccc1)[C@@H]1CC[C@@]2(O)[C@H]3Cc4ccc(O)c5c4[C@@]2(CCN3CC2CC2)[C@H]1O5 | 0.011 mg/kg | 5.5 | 922 nM | 0.861 nM | 166 pM | 0.002 mg/kg | 263 nM | Active
9 | O=C(/C=C/c1ccoc1)S[C@@H]1CC[C@@]2(O)[C@H]3Cc4ccc(O)c5c4[C@@]2(CCN3CC2CC2)[C@H]1O5 | – | – | – | – | – | > 10 mg/kg | – | –
10 | CN(C(=O)/C=C/c1ccoc1)[C@@H]1CC[C@@]2(O)[C@H]3Cc4ccc(O)c5c4[C@@]2(CCN3CCc2ccccc2)[C@H]1O5 | – | – | – | – | – | 1.03 mg/kg | – | –
11 | CCCCCCO[C@@H]1CC[C@@]2(O)[C@H]3Cc4ccc(O)c5c4[C@@]2(CCN3CC2CC2)[C@H]1O5 | – | – | 4.5 nM | 0.12 nM | 16000 pM | 1.78 mg/kg | 1.5 nM | –
12 | CN(C(=O)/C=C/c1ccccc1)[C@H]1CC[C@@]2(O)[C@H]3Cc4ccc(O)c5c4[C@@]2(CCN3CC2CC2)[C@H]1O5 | 0.032 mg/kg | 9.7 | 14000 nM | 0.16 nM | 420 pM | 0.0033 mg/kg | 41.6 nM | Active
13 | CN(C(=O)/C=C/c1cccc(F)c1)[C@@H]1CC[C@@]2(O)[C@H]3Cc4ccc(O)c5c4[C@@]2(CCN3CC2CC2)[C@H]1O5 | 0.007 mg/kg | 3.7 | – | 2.37 nM | 1600 pM | – | 276 nM | Active
14 | CN(C(=O)c1ccc2ccccc2c1)[C@@H]1CC[C@@]2(O)[C@H]3Cc4ccc(O)c5c4[C@@]2(CCN3CC2CC2)[C@H]1O5 | – | – | – | – | – | 3.6 mg/kg | – | –
15 | CN(C(=O)/C=C/c1cccc([N+](=O)[O-])c1)[C@@H]1CC[C@@]2(O)[C@H]3Cc4ccc(O)c5c4[C@@]2(CCN3CC2CC2)[C@H]1O5 | 0.22 mg/kg | 12.9 | 185 nM | 1.4 nM | 230 pM | – | 89 nM | –
16 | CN(C(=O)/C=C/c1ccoc1)[C@@H]1CC[C@@]2(O)[C@H]3Cc4cccc5c4[C@@]2(CCN3CC2CC2)[C@H]1O5 | – | – | 12 nM | 0.07 nM | 27200 pM | – | 8.4 nM | –
17 | CN(C(=O)/C=C/c1cccs1)[C@@H]1CC[C@@]2(O)[C@H]3Cc4ccc(O)c5c4[C@@]2(CCN3CC2CC2)[C@H]1O5 | 0.026 mg/kg | 9.6 | – | 0.28 nM | 100 pM | 0.0027 mg/kg | 89.6 nM | Active
18 | CN(C(=O)/C=C/c1ccco1)[C@@H]1CC[C@@]2(O)[C@H]3Cc4ccc(O)c5c4[C@@]2(CCN3CC2CC2)[C@H]1O5 | 0.015 mg/kg | 9.4 | – | 0.2 nM | 550 pM | – | – | Active
19 | COc1cccc(/C=C/C(=O)N(C)[C@@H]2CC[C@@]3(O)[C@H]4Cc5ccc(O)c6c5[C@@]3(CCN4CC3CC3)[C@H]2O6)c1 | 0.0048 mg/kg | 4.4 | 60.9 nM | 1.6 nM | 750 pM | 0.0011 mg/kg | 96.4 nM | Active
20 | CCCCCCN[C@@H]1CC[C@@]2(O)[C@H]3Cc4ccc(O)c5c4[C@@]2(CCN3CC2CC2)[C@H]1O5 | – | – | 14 nM | 0.3 nM | 2000 pM | – | – | –
21 | O=C(/C=C/c1ccoc1)N[C@@H]1CC[C@@]2(O)[C@H]3Cc4ccc(O)c5c4[C@@]2(CCN3CC2CC2)[C@H]1O5 | – | – | – | 0.44 nM | 869 pM | 0.95 mg/kg | 8100 nM | –
22 | CN(C(=O)/C=C/c1cccc(C(F)(F)F)c1)[C@@H]1CC[C@@]2(O)[C@H]3Cc4ccc(O)c5c4[C@@]2(CCN3CC2CC2)[C@H]1O5 | 0.034 mg/kg | 7.4 | – | 3.2 nM | 470 pM | – | 291 nM | –
23 | CN(C(=O)/C=C/c1ccoc1)[C@@H]1CC[C@@]2(O)[C@H]3Cc4ccc(O)c5c4[C@@]2(CCN3)[C@H]1O5 | – | – | – | – | – | 7.07 mg/kg | – | –
24 | CN(C(=O)/C=C/c1ccsc1)[C@@H]1CC[C@@]2(O)[C@H]3Cc4ccc(O)c5c4[C@@]2(CCN3CC2CC2)[C@H]1O5 | 0.04 mg/kg | 9.5 | – | 1.71 nM | 100 pM | – | – | Active
25 | CN(C(=O)CCc1ccccc1)[C@@H]1CC[C@@]2(O)[C@H]3Cc4ccc(O)c5c4[C@@]2(CCN3CC2CC2)[C@H]1O5 | 0.29 mg/kg | 7.3 | – | 0.008 nM | 19 pM | – | 188 nM | –
26 | Cc1cccc(/C=C/C(=O)N(C)[C@@H]2CC[C@@]3(O)[C@H]4Cc5ccc(O)c6c5[C@@]3(CCN4CC3CC3)[C@H]2O6)c1 | 0.064 mg/kg | 9.7 | 1780 nM | 1.95 nM | 320 pM | – | 64.5 nM | Active
27 | CN(C(=O)/C=C/c1ccoc1)[C@@H]1CC[C@H]2[C@H]3Cc4ccc(O)c5c4[C@@]2(CCN3CC2CC2)[C@H]1O5 | – | – | 8.04 nM | 0.07 nM | 35 pM | 0.02 mg/kg | 1.31 nM | –
28 | CN(C(=O)Cc1ccc(Cl)c(Cl)c1)[C@H]1CC[C@@]2(O)[C@H]3Cc4ccc(O)c5c4[C@@]2(CCN3CC2CC2)[C@H]1O5 | 0.83 mg/kg | 48 | 53 nM | 0.55 nM | 400 pM | – | 17.1 nM | –
